ChEMBL document CHEMBL5107950, “Structure-based design of haloperidol analogues as inhibitors of acetyltransferase Eis from Mycobacterium tuberculosis to overcome kanamycin resistance” (RSC Med Chem, 2021)
Converted amounts (≈) assume the structure as drawn. The source made the active and inactive calls. The rule behind the calls is not given here.

Key:
N-acetyltransferase Eis [1] = biological target: T1, N-acetyltransferase Eis (Mycobacterium tuberculosis (strain ATCC 25618 / H37Rv), UniProt P9WFK7); assay: Inhibition of Mycobacterium tuberculosis Eis assessed as Eis-mediated kanamycin acetylation preincubated for 10 mins followed by substrate addition and measured for 2 to 5 mins using acetyl-CoA as substrate in presence of kanamycin by UV-Vis spectroscopy analysis
T1 sequence (P9WFK7 whole entry): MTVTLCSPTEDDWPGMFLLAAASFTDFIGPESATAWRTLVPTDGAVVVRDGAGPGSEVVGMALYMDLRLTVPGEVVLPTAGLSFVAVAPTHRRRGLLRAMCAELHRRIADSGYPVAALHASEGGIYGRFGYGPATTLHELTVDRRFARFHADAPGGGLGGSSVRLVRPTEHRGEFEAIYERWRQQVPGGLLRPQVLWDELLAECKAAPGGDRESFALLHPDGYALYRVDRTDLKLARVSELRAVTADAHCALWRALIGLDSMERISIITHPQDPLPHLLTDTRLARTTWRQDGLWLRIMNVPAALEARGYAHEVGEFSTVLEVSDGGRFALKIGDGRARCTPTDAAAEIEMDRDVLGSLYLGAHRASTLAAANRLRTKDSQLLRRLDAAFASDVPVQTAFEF
How it was run: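 Recombinant Eis (1 µM) mixed with KAN (400 µM) in 50 mM Tris-HCl pH 8.0 and preincubated 10 min with 5-fold serially diluted inhibitor (10% DMSO in buffer). Reaction started with AcCoA and DTNB (2 mM each, as added). Absorbance read every 30 s for 20 min. Initial rates (first 2-5 min) fitted to Hill plot for IC50. At least triplicate.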

[2] = tested on: Mycolicibacterium smegmatis; assay: Antibacterial activity against Mycobacterium smegmatis mc2 155 assessed as inhibition of bacterial growth incubated upto 3 weeks hrs by resazurin dye based double-dilution method; assay type: functional; conditions: mc2 155, 504 h
How it was run: (§1)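 Double-dilution broth MIC. Media: M. smegmatis, Mueller-Hinton; M. abscessus, 7H9 + 0.05% Tween80 + 0.4% glycerol; mc²6230, 7H9 + 0.05% tyloxapol, 0.5% glycerol, 10% OADC, 0.2% casamino acids, 24 µg/mL pantothenate; other mycobacteria, 7H9 + 0.05% Tween80, 0.4% glycerol, 10% ADC. Inoculum from agar set to 0.5 McFarland, then diluted 1:100.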

[3] = tested on: Mycobacteroides abscessus; assay: Antibacterial activity against Mycobacterium abscessus ATCC 19977 assessed as inhibition of bacterial growth incubated upto 3 weeks hrs by resazurin dye based double-dilution method; assay type: functional; conditions: ATCC 19977, 504 h; how it was run: as §1
[4] = tested on: Mycobacterium intracellulare; assay: Antibacterial activity against Mycobacterium intracellulare ATCC 13950 assessed as inhibition of bacterial growth incubated upto 3 weeks hrs by resazurin dye based double-dilution method; assay type: functional; conditions: ATCC 13950, 504 h; how it was run: as §1
Mycobacterium avium [5] = assay: Antibacterial activity against Mycobacterium avium ATCC 25921 assessed as inhibition of bacterial growth incubated upto 3 weeks hrs by resazurin dye based double-dilution method; assay type: functional; conditions: ATCC 25921, 504 h; how it was run: as §1
[6] = tested on: Mycobacterium tuberculosis; assay: Antibacterial activity against Mycobacterium tuberculosis H37Ra ATCC NRS22 assessed as inhibition of bacterial growth incubated upto 3 weeks hrs by resazurin dye based double-dilution method; assay type: functional; conditions: H37Ra ATCC NRS22, 504 h; how it was run: as §1
[7] = tested on: Mycolicibacterium smegmatis; assay: Synergistic antibacterial activity against Mycobacterium smegmatis mc2 155 assessed as fold reduction in MIC value at 8 ug/ml in presence of spectinomycin by checkerboard assay; assay type: functional; conditions: dose 8 µg/ml
[8] = tested on: Mycolicibacterium smegmatis; assay: Synergistic antibacterial activity against Mycobacterium smegmatis mc2 155 assessed as fold reduction in MIC value at 8 ug/ml in presence of clarithromycin by checkerboard assay; assay type: functional; conditions: dose 8 µg/ml
[9] = tested on: Mycolicibacterium smegmatis; assay: Synergistic antibacterial activity against Mycobacterium smegmatis mc2 155 assessed as fold reduction in MIC value at 8 ug/ml in presence of clofazimine by checkerboard assay; assay type: functional, organism-based; conditions: dose 8.0 µg/ml
[10] = tested on: Mycobacteroides abscessus; assay: Synergistic antibacterial activity against Mycobacterium abscessus ATCC 19977 assessed as reduction in bacterial growth presence of spectinomycin by checkerboard assay; assay type: functional, organism-based
How it was run: (§2)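 Checkerboard in 96-well plates. Antibiotic two-fold serially diluted along columns, haloperidol derivative two-fold along rows. Bacteria prepared as for the MIC determination. MICs alone and in combination used to calculate FICI. At least duplicate independent trials.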

[11] = tested on: Mycobacteroides abscessus; assay: Synergistic antibacterial activity against Mycobacterium abscessus ATCC 19977 in presence of clarithromycin by checkerboard assay; assay type: functional, organism-based; how it was run: as §2
[12] = tested on: Mycobacteroides abscessus; assay: Synergistic antibacterial activity against Mycobacterium abscessus ATCC 19977 in presence of clofazimine by checkerboard assay; assay type: functional, organism-based; how it was run: as §2
[13] = tested on: Mycobacterium intracellulare; assay: Antibacterial activity against Mycobacterium intracellulare ATCC 13950 in presence of spectinomycin by checkerboard assay; assay type: functional, organism-based; how it was run: as §2
[14] = tested on: Mycobacterium intracellulare; assay: Antibacterial activity against Mycobacterium intracellulare ATCC 13950 in presence of clarithromycin by checkerboard assay; assay type: functional, organism-based; how it was run: as §2
[15] = tested on: Mycobacterium intracellulare; assay: Antibacterial activity against Mycobacterium intracellulare ATCC 13950 in presence of clofazimine by checkerboard assay; assay type: functional, organism-based; how it was run: as §2
Mycobacterium avium [16] = assay: Antibacterial activity against Mycobacterium avium ATCC 25921 in presence of spectinomycin by checkerboard assay; assay type: functional, organism-based; how it was run: as §2
Mycobacterium avium [17] = assay: Antibacterial activity against Mycobacterium avium ATCC 25921 in presence of clarithromycin by checkerboard assay; assay type: functional, organism-based; how it was run: as §2
Mycobacterium avium [18] = assay: Antibacterial activity against Mycobacterium avium ATCC 25921 in presence of clofazimine by checkerboard assay; assay type: functional, organism-based; how it was run: as §2
[19] = tested on: Mycobacterium tuberculosis; assay: Synergistic antibacterial activity against Mycobacterium tuberculosis H37Ra ATCC NRS22 in presence of spectinomycin by checkerboard assay; assay type: functional, organism-based; how it was run: as §2
HEK293 [20] = assay: Cytotoxicity against human HEK293 cells assessed as reduction in cell viability at 200 uM incubated for 24 hrs by resazurin assay; assay type: toxicity, cell-based; conditions: hek293, 24 h
How it was run: (§3)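 Resazurin viability assay in DMEM + 10% FBS, 1% penicillin/streptomycin, 37 °C, 5% CO₂. Seeding: HEK-293 and J774A.1 at 1×10^4 cells/mL, A549 at 5×10^3 cells/mL. After 24 h, compounds added (0.78-200 μM, 0.5% DMSO final). Resazurin added 24 h later, read after 6 h. 1% Triton X as positive control. Quadruplicate.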

A549 [21] = assay: Cytotoxicity against human A549 cells assessed as reduction in cell viability at 200 uM incubated for 24 hrs by resazurin assay; assay type: toxicity, cell-based; conditions: a549, 24 h; how it was run: as §3
J774.A1 [22] = assay: Cytotoxicity against mouse J774.A1 cells assessed as reduction in cell viability at 50 uM incubated for 24 hrs by resazurin assay; assay type: toxicity, cell-based; conditions: j774.a1, 24 h; how it was run: as §3
[23] = tested on: Mycobacterium tuberculosis; assay: Potentiation of kanamycin-induced antibacterial activity against Mycobacterium tuberculosis H37Rv assessed as kanamycin MIC incubated for 1 day followed by kanamycin addition for 6 days and by Alamar blue assay; assay type: functional; conditions: 168 h, time 7 day
How it was run: (§4)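 Mtb in 7H9 + 10% ADC, 0.05% Tween 80, 0.4% glycerol at 37 °C. Inoculum adjusted to OD600 0.2, diluted 1:25. Cells preincubated 24 h at 37 °C with compound (100 µL of 200 µM solution). KAN then added: H37Rv at 2.5 and 1.25 µg/mL; K204 at 10, 5, 2.5, 1.25 µg/mL. Incubated 6 days, AlamarBlue added, colour read at 24 and 48 h. MIC = lowest KAN with no colour change. At least twice in duplicate.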

[24] = tested on: Mycobacterium tuberculosis; assay: Potentiation of kanamycin-induced antibacterial activity against Mycobacterium tuberculosis K204 assessed as kanamycin MIC incubated for 1 day followed by kanamycin addition for 6 days and by Alamar blue assay; assay type: functional; conditions: K204, 168 h, time 7 day; how it was run: as §4
N-acetyltransferase Eis [25] = biological target: T1, N-acetyltransferase Eis; assay: Competitive inhibition of Mycobacterium tuberculosis Eis assessed as reduction in Eis-mediated kanamycin acetylation preincubated for 10 mins followed by substrate addition and measured for 2 to 5 mins using acetyl-CoA as substrate in presence of kanamycin by Lineweaver-Burk plot analysis
How it was run: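 Same DTNB-coupled Eis acetylation assay used for IC50, run as Michaelis-Menten kinetics with inhibitor at 0-1 μM. Vmax and Km from these fits used to determine mode of inhibition. Quadruplicate.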

A549 [26] = assay: Cytotoxicity against human A549 cells assessed as reduction in cell viability at 50 to 200 uM incubated for 24 hrs by resazurin assay; assay type: toxicity, cell-based; conditions: a549, 24 h, dose 50-200 µM; how it was run: as §3
J774.A1 [27] = assay: Cytotoxicity against mouse J774.A1 cells assessed as reduction in cell viability at 100 uM incubated for 24 hrs by resazurin assay; assay type: toxicity, cell-based; conditions: j774.a1, 24 h; how it was run: as §3
[28] = tested on: Mycobacterium tuberculosis; assay: Antibacterial activity against Mycobacterium tuberculosis H37Rv assessed as inhibition of bacterial growth at 100 uM incubated for 24 hrs by Alamar blue assay; assay type: functional, organism-based
[29] = tested on: Mycobacterium tuberculosis; assay: Antibacterial activity against Mycobacterium tuberculosis K204 assessed as inhibition of bacterial growth at 100 uM incubated for 24 hrs by Alamar blue assay; assay type: functional, organism-based
Escherichia coli = assay: Antibacterial activity against Escherichia coli MC1061 assessed as inhibition of bacterial growth incubated upto 3 weeks hrs by resazurin dye based double-dilution method; assay type: functional, organism-based
A549 [30] = assay: Cytotoxicity against human A549 cells assessed as reduction in cell viability at 25 uM incubated for 24 hrs by resazurin assay; assay type: toxicity, cell-based; conditions: a549, 24 h; how it was run: as §3
HEK293 [31] = assay: Cytotoxicity against human HEK293 cells assessed as reduction in cell viability at 25 uM incubated for 24 hrs by resazurin assay; assay type: toxicity, cell-based; conditions: hek293, 24 h; how it was run: as §3
J774.A1 [32] = assay: Cytotoxicity against mouse J774.A1 cells assessed as reduction in cell viability at 25 uM incubated for 24 hrs by resazurin assay; assay type: toxicity, cell-based; conditions: j774.a1, 24 h; how it was run: as §3
[33] = Metabolic stability in human liver microsomes at 2 to 4 uM incubated for 30 mins by LC-MS/MS analysis; assay type: ADME, Microsome; conditions: dose 2-4 µM, read-out: Stability
[34] = Metabolic stability in mouse liver microsomes at 2 to 4 uM incubated for 30 mins by LC-MS/MS analysis; assay type: ADME, Microsome; conditions: dose 2-4 µM, read-out: Stability

Compound	IC50 (N-acetyltransferase Eis [1])	MIC [2]	MIC [3]	MIC [4]	MIC (Mycobacterium avium [5])	MIC [6]	fold change (FC) [7]	fold change (FC) [8]	Activity (HEK293 [20])	Activity (J774.A1 [22])	further results
O=C(CCCN1CCC(O)(c2ccc(Cl)cc2)CC1)c1ccc(Cl)cc1 [CHLOROHALOPERIDOL]	5100 nM	> 62.5 µM	> 62.5 µM	> 62.5 µM	62.5 µM (≈ 24.5 µg/mL)	15.6 µM (≈ 6.12 µg/mL)	16	4	Non-Toxic	Toxic	Activity [9]: Active; Activity [10]: Active; Activity [11]: Active; Activity [12]: Active; Activity [13]: Active; Activity [14]: Active; Activity [15]: Active; Activity (Mycobacterium avium [16]): Active; Activity (Mycobacterium avium [17]): Active; Activity (Mycobacterium avium [18]): Active; Activity [19]: Active; Activity (A549 [21]): Non-Toxic
O=C(CCCN1CCC(O)(c2ccc(Cl)cc2)CC1)c1ccc(F)cc1 [HALOPERIDOL]	390 nM	> 62.5 µM	> 62.5 µM	62.5 µM (≈ 23.5 µg/mL)	62.5 µM (≈ 23.5 µg/mL)	31.3 µM (≈ 11.8 µg/mL)	16	4	Non-Toxic	100%	MIC [23]: ≤ 1.25 µg/mL; MIC [24]: 5 µg/mL; Ki (N-acetyltransferase Eis [25]): 390 nM; Activity (A549 [26]): 70%; Activity (J774.A1 [27]): Toxic
CC(C)(C)c1ccc(C(=O)CCCN2CCC(O)(c3ccc(Br)cc3)CC2)cc1	> 200000 nM	15.6 µM (≈ 7.15 µg/mL)	> 62.5 µM	7.8 µM (≈ 3.58 µg/mL)	7.8 µM (≈ 3.58 µg/mL)	3.9 µM (≈ 1.79 µg/mL)	16	4	–	–	inhibition [28]: Active; inhibition [29]: Active; inhibition (Escherichia coli): Active; Activity (A549 [30]): Toxic; Activity (HEK293 [31]): Toxic; Activity (J774.A1 [32]): Toxic; remaining at 0.5 h [33]: 56%; remaining at 0.5 h [34]: 58%
